# Molecular target: T1, 11-beta-hydroxylase (Cytochrome P450 11B1, mitochondrial) (Rattus norvegicus, UniProt P15393)
# T1 sequence (P15393 whole entry): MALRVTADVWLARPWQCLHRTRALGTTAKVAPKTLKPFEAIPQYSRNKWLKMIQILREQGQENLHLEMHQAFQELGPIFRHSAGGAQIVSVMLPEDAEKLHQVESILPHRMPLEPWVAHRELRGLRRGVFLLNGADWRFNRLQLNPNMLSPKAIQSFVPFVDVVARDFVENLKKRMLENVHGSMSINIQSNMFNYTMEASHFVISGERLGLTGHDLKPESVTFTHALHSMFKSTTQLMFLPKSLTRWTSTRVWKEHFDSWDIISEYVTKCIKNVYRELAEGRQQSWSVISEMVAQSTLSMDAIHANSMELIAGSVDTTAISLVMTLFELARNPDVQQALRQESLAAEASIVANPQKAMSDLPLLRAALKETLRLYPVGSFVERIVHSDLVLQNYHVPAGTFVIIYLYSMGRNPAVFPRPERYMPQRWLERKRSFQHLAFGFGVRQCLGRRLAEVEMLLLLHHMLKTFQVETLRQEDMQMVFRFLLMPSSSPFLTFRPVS
# Assay: Inhibition of rat adrenal 11-beta-hydroxylase at 10e-5 M
# Settings: rat adrenal 11-beta-hydroxylase (adrenal enzyme preparation)
# How it was run: (§1)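 Washed adrenal mitochondria from three male Charles River rats, used within 30 min. Incubated at 37 °C, pH 7.4 (HEPES/sucrose/MgCl2/KH2PO4/malate) with 50 μM [14C]-11-deoxycorticosterone and test drug, 5-min preincubation then 10 min with mitochondria. Extracted into CH2Cl2. Substrate and corticosterone separated by silica TLC and counted by scintillation.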
row,inhibition at 0.0001 M,SMILES
1,72%,c1ccc(OCCn2ccnc2)cc1

# Molecular target: T2, Cytochrome P450 11B1, mitochondrial (Rattus norvegicus, UniProt P15393)
# T2 sequence (P15393 whole entry): T1 sequence (P15393 whole entry)
# Assay: Inhibition of rat adrenal 11-beta-hydroxylase
# Settings: not given
# How it was run: as §1
row,SMILES,IC50
1,O=C(O)c1cccc(OCCn2ccnc2)c1,> 100000 nM
2,CC(C)c1[nH]c2ccccc2c1Cn1ccnc1,2000 nM

# Second part, the compound after the results:
row,IC50,SMILES
1,> 100000 nM,O=C(O)c1ccc(OCCn2ccnc2)cc1 [DAZOXIBEN]
2,10000 nM,NC(=O)c1ccc(OCCn2ccnc2)cc1
3,> 100000 nM,O=C(O)COc1ccc(OCCn2ccnc2)cc1
4,> 100000 nM,NC(=O)COc1ccc(OCCn2ccnc2)cc1

# Molecular target: T3, Thromboxane-A synthase (Homo sapiens, UniProt P24557)
# T3 sequence (P24557 whole entry): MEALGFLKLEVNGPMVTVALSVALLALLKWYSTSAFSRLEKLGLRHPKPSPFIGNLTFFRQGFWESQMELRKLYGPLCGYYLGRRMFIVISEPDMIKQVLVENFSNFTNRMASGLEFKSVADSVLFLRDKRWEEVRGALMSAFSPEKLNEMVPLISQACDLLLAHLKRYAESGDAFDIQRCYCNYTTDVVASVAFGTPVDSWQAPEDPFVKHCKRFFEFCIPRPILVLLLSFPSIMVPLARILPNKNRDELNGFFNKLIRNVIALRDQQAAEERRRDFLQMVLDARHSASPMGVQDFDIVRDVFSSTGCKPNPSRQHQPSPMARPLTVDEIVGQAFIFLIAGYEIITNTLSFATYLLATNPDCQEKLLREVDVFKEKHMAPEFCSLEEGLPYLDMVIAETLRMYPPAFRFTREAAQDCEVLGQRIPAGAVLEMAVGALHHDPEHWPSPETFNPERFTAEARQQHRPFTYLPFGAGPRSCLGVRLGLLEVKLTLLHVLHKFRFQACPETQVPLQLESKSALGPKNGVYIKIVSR
# Assay: Inhibitory activity against thromboxane A2 synthetase
# Settings: not given
# How it was run: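 Human platelet microsomes, cyclooxygenase inactivated with 30 μM indomethacin (30 min, 0 °C). Compound preincubated 2 min on ice, pH 7.8 phosphate. Then 1 min on ice with freshly made PGH2 (from 0.1 mM arachidonic acid and ram seminal vesicle microsomes). Stopped with EtOH. TxB2 measured by RIA in triplicate; dose-response curves over several concentrations.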
row,SMILES,IC50
1,c1ccc(OCCn2ccnc2)cc1,660 nM
2,c1cn(CCOc2ccc(-c3nnn[nH]3)cc2)cn1,15 nM
3,O=C(O)Cc1ccccc1OCCn1ccnc1,> 10000 nM
4,NC(=O)c1ccccc1OCCn1ccnc1,22000 nM
5,COc1ccc2c(c1)c(CC(=O)O)c(C)n2C(=O)c1ccc(Cl)cc1 [INDOMETHACIN],> 100000 nM
6,N#Cc1cccc(OCCn2ccnc2)c1,3500 nM
7,c1c[nH]cn1 [IMIDAZOLE],670000 nM
8,O=C(O)c1cccc(OCCn2ccnc2)c1,530 nM
9,CC(C)c1[nH]c2ccccc2c1Cn1ccnc1,15 nM
10,O=C(O)c1ccccc1OCCn1ccnc1,> 10000 nM
11,O=C(NC(=O)c1ccc(OCCn2ccnc2)cc1)c1ccccc1,180 nM
12,O=[N+]([O-])c1ccc(OCCn2ccnc2)cc1,> 50000 nM
13,CCOC(=O)Cc1ccccc1OCCn1ccnc1,2000 nM
14,N#Cc1ccc(OCCn2ccnc2)cc1,13000 nM

# The remaining lines, values ahead:
row,IC50,SMILES
1,> 50000 nM,NS(=O)(=O)c1ccc(OCCn2ccnc2)cc1
2,56 nM,NC(=O)c1ccc(OCCn2ccnc2)cc1
3,3000 nM,CCOC(=O)c1ccc(OCCCn2ccnc2)cc1
4,95 nM,O=C(O)COc1ccc(OCCn2ccnc2)cc1
5,1100 nM,CN(C)C(=O)c1ccc(OCCn2ccnc2)cc1
6,630 nM,CC(=O)NC(=O)c1ccc(OCCn2ccnc2)cc1
7,850 nM,NC(=O)COc1ccc(OCCn2ccnc2)cc1
8,27 nM,O=C(O)c1ccc(OCCCn2ccnc2)cc1
9,860 nM,CNC(=O)c1ccc(OCCn2ccnc2)cc1
10,> 50000 nM,Nc1ccc(OCCn2ccnc2)cc1
11,610 nM,CCOC(=O)COc1ccc(OCCn2ccnc2)cc1
12,4400 nM,CCOC(=O)c1ccccc1OCCn1ccnc1
13,840 nM,NC(=O)Nc1ccc(OCCn2ccnc2)cc1
14,1800 nM,NC(=O)Cc1ccc(OCCn2ccnc2)cc1
15,4000 nM,CC(=O)Nc1ccc(OCCn2ccnc2)cc1
16,2900 nM,CCOC(=O)Cc1ccc(OCCn2ccnc2)cc1
17,32 nM,O=C(O)Cc1ccc(OCCn2ccnc2)cc1

# Reference: ChEMBL document CHEMBL1122814, “Selective thromboxane synthetase inhibitors. 1. 1-[(Aryloxy)alkyl]-1H-imidazoles” (J Med Chem, 1985)
